The source made the active and inactive calls. The calls are words filed in the database; no cut-off is given here.
How the values were obtained:
[1] = (§1) Tmax in Sprague-Dawley rat at 5 mg/kg, po; format: ADME, organism-based; design: dose 5 mg/kg, route oral; details: Sprague-Dawley, in vivo
Procedure, shortened: (§2)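 Rats were given a single dose of compound formulated in DMSO/cyclodextrin, either intravenously at 1 mg/kg or orally at 5 mg/kg. Each parameter comes from the matching route arm. Dose-normalized AUC is expressed as h kg ng mL⁻¹ mg⁻¹.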

[2] = target: T1, Phosphatidylinositol 4-kinase alpha (Homo sapiens, UniProt P42356); assay: Inhibition of GST-tagged PI4K-alpha (1 to 2044) (unknown origin) using D-myo-phosphatidylinositol as substrate preincubated for 30 mins followed by substrate addition measured after 180 mins by luminescence assay
Target sequence in this assay (P42356 whole entry, canonical isoform): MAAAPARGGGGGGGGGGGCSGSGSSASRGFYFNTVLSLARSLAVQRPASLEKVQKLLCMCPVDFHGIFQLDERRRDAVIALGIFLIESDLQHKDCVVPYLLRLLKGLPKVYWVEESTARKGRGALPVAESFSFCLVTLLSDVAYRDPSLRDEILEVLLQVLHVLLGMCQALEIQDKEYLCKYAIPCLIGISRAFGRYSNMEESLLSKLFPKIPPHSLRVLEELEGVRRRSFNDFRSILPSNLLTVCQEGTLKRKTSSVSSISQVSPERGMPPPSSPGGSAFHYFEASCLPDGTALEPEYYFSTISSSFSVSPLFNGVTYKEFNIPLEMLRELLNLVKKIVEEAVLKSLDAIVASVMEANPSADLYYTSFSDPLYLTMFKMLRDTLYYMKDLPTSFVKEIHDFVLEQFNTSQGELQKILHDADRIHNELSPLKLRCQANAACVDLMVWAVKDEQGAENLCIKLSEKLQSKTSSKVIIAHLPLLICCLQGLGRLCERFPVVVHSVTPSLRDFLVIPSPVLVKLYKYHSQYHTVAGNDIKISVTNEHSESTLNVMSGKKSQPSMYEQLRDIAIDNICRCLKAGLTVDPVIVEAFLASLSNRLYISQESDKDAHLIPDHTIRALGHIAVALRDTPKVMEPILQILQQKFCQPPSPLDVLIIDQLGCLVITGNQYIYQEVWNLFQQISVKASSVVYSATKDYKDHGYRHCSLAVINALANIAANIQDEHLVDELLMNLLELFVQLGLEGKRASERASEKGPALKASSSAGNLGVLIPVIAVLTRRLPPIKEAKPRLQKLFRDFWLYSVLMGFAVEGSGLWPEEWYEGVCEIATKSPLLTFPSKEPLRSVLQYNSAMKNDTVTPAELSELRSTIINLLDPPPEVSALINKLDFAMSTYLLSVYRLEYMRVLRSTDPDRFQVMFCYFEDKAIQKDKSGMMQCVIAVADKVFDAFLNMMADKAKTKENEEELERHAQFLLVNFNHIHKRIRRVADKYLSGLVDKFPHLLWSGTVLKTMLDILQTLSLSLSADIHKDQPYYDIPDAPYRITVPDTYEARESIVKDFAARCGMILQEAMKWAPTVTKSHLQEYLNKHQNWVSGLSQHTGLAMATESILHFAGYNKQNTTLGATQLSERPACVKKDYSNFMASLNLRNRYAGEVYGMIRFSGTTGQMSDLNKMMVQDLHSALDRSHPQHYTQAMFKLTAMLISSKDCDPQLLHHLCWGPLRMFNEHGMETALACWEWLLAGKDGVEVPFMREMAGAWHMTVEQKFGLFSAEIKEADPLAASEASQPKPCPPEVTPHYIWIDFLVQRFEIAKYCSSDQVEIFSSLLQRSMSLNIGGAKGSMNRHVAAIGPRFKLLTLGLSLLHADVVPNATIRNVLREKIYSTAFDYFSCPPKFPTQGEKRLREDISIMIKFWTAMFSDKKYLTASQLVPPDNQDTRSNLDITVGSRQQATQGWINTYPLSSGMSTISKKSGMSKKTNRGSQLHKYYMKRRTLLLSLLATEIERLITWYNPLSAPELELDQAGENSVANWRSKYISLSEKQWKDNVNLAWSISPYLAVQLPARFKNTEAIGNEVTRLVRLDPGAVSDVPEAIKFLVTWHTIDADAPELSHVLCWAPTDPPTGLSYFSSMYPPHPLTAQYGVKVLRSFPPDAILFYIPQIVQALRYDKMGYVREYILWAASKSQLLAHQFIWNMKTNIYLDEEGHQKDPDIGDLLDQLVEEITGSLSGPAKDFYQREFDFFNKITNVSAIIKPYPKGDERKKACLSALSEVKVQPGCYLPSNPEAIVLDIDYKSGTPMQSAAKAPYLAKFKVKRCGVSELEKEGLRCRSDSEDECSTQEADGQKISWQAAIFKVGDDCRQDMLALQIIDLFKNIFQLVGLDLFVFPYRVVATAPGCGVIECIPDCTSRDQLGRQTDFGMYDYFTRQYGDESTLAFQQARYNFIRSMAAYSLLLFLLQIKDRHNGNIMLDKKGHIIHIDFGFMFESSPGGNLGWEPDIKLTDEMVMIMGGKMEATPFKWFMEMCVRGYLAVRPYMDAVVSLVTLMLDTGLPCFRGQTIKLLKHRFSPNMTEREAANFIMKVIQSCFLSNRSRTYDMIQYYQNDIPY

[3] = target: Phosphatidylinositol 4,5-bisphosphate 3-kinase catalytic subunit gamma isoform (Homo sapiens, UniProt P48736)
Chain of Phosphatidylinositol 4,5-bisphosphate 3-kinase catalytic subunit gamma isoform (P48736 whole entry, canonical isoform): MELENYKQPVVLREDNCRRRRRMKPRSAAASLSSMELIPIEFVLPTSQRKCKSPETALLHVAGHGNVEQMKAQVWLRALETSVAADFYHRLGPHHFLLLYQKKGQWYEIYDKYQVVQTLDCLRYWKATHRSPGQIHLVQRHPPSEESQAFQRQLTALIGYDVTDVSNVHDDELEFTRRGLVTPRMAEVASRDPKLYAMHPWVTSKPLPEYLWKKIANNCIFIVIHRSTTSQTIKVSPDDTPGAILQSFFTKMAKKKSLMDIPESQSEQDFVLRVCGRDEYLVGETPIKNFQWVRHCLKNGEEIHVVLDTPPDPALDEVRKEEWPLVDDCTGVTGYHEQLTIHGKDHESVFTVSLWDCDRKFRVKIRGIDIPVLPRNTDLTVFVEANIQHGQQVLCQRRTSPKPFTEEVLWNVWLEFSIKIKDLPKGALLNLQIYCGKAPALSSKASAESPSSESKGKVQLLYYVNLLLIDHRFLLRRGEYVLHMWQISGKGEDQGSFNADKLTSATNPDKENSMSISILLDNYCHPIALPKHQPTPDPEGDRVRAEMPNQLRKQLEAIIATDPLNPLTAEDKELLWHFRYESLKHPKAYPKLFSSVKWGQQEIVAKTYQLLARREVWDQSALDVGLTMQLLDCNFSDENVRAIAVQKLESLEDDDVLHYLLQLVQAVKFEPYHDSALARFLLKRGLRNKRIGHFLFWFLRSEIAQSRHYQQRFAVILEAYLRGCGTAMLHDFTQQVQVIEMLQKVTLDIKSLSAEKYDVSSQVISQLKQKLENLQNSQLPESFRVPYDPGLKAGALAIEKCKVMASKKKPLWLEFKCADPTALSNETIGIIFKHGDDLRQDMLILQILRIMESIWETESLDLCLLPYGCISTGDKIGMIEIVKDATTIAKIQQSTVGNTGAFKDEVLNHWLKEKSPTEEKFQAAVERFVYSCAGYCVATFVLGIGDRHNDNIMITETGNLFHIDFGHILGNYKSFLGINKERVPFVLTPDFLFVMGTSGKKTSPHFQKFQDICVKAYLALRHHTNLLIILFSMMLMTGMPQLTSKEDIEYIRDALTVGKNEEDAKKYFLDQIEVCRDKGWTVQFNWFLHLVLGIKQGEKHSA

[4] = (§3) Oral bioavailability in Sprague-Dawley rat at 5 mg/kg; format: ADME, organism-based; details: Sprague-Dawley, in vivo; procedure, shortened: as §2
[5] = (§4) Half life in Sprague-Dawley rat at 5 mg/kg, po; format: ADME, organism-based; design: dose 5 mg/kg, route oral; details: Sprague-Dawley, in vivo; procedure, shortened: as §2
[6] = Inhibition of PI3Kdelta (1 to 1044)/6xHis-tagged p85 (1 to 724) (unknown origin) using diC8-PIP2 as substrate preincubated for 30 mins followed by substrate addition measured after 45 to 60 mins; design: species or system Homo sapiens
[7] = Inhibition of 6xHis-tagged PI4K-beta (13 to 828) 316 to 330 deletion mutant (unknown origin) using D-myo-phosphatidylinositol as substrate preincubated for 30 mins followed by substrate addition measured after 180 mins by luminescence assay; design: species or system Homo sapiens
[8] = Inhibition of PI3Kalpha (1 to 1068)/6xHis-tagged p85 (1 to 724) (unknown origin) using diC8-PIP2 as substrate preincubated for 30 mins followed by substrate addition measured after 45 to 60 mins; design: species or system Homo sapiens
[9] = AUC in Sprague-Dawley rat at 5 mg/kg, po; format: ADME, organism-based; design: dose 5 mg/kg, route oral; details: plasma; procedure, shortened: as §2
Hepatitis C virus [10] = assay: Antiviral activity against Hepatitis C virus genotype 1b expressed in ET cells after 48 hrs by luciferase reporter gene assay; format: functional, organism-based, Hepacivirus hominis; details: for pIC50: et
[11] = (§5) Cmax in Sprague-Dawley rat at 5 mg/kg, po; format: ADME, organism-based; design: dose 5 mg/kg, route oral; details: Sprague-Dawley, in vivo; procedure, shortened: as §2
[12] = Inhibition of PI3Kbeta (1 to 1070)/6xHis-tagged p85 (1 to 724) (unknown origin) using diC8-PIP2 as substrate preincubated for 30 mins followed by substrate addition measured after 45 to 60 mins; design: species or system Homo sapiens
Rattus norvegicus [13] = assay: as §1; format: ADME, organism-based; design: dose 5 mg/kg, route oral; details: in vivo; procedure, shortened: as §2
Rattus norvegicus [14] = assay: Dose normalized AUC in Sprague-Dawley rat at 1 mg/kg, iv; format: ADME, organism-based; design: dose 1 mg/kg, route intravenous; details: in vivo; procedure, shortened: as §2
Rattus norvegicus [15] = assay: as §3; format: ADME, organism-based; details: in vivo; procedure, shortened: as §2
Rattus norvegicus [16] = assay: as §4; format: ADME, organism-based; design: dose 5 mg/kg, route oral; details: in vivo; procedure, shortened: as §2
Mus musculus [17] = assay: Toxicity in mouse assessed as morbidity at 40 mg/kg/day; format: organism-based; details: in vivo
Procedure, shortened: (§6)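 Mouse repeat-dose toxicity study: 40 mg/kg/day given daily for 14 days. Endpoints were morbidity, mortality, test-article-related changes in stomach, thymus and spleen, and clinical pathology parameters.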

Mus musculus [18] = assay: Toxicity in mouse assessed as pathological changes in stomach at 40 mg/kg/day; format: organism-based; details: in vivo; procedure, shortened: as §6
Rattus norvegicus [19] = assay: Half life in Sprague-Dawley rat at 1 mg/kg, iv; format: ADME, organism-based; design: dose 1 mg/kg, route intravenous; details: in vivo; procedure, shortened: as §2
Mus musculus [20] = assay: Toxicity in mouse assessed as pathological changes in spleen at 40 mg/kg/day; format: organism-based; details: in vivo; procedure, shortened: as §6
Hepatitis C virus [21] = assay: Antiviral activity against Hepatitis C virus genotype 2a expressed in human Huh-7 Lunet cells after 48 hrs by luciferase reporter gene assay; format: functional, organism-based, Hepacivirus hominis; details: for pIC50: huh-7
[22] = Toxicity in mouse after 14 days; format: organism-based; details: in vivo; procedure, shortened: as §6
Rattus norvegicus [23] = assay: (§7) Volume of distribution at steady state in Sprague-Dawley rat at 1 mg/kg, iv; format: ADME, organism-based; design: dose 1 mg/kg, route intravenous; details: in vivo; procedure, shortened: as §2
Rattus norvegicus [24] = assay: Dose normalized AUC in Sprague-Dawley rat at 5 mg/kg, po; format: ADME, organism-based; design: dose 5 mg/kg, route oral; details: in vivo; procedure, shortened: as §2
Hepatitis C virus [25] = assay: Antiviral activity against Hepatitis C virus genotype 1a expressed in ET cells after 48 hrs by luciferase reporter gene assay; format: functional, organism-based, Hepacivirus hominis, subtype 1a; details: for pIC50: et
Rattus norvegicus [26] = assay: as §5; format: ADME, organism-based; design: dose 5 mg/kg, route oral; details: in vivo; procedure, shortened: as §2
Mus musculus [27] = assay: Toxicity in mouse assessed as pathological changes in thymus at 40 mg/kg/day; format: organism-based; details: in vivo; procedure, shortened: as §6
Mus musculus [28] = assay: Toxicity in mouse assessed as mortality at 40 mg/kg/day; format: organism-based; details: in vivo; procedure, shortened: as §6
[29] = target: T1, Phosphatidylinositol 4-kinase alpha; assay: Competitive inhibition of GST-tagged PI4K-alpha (1 to 2044) (unknown origin) in presence of ATP
[30] = Clearance in Sprague-Dawley rat at 1 mg/kg, iv; format: ADME, organism-based; design: dose 1 mg/kg, route intravenous; details: in vivo; procedure, shortened: as §2
[31] = Thermodynamic stability of the compound in DMSO assessed as decomposition at 80 degC after 6 days; format: physicochemical; details: 144 h
[32] = Thermodynamic stability of the compound in DMSO assessed as interconversion at 80 degC after 6 days; format: physicochemical; details: 144 h
[33] = as §7; format: ADME, organism-based; design: dose 1 mg/kg, route intravenous; details: Sprague-Dawley, in vivo, read-out: Vdss; procedure, shortened: as §2
[34] = Hepatitis C virus, genotype 1b, ET, 48 h

| SMILES | Tmax [1] [h] | IC50 [2] [nM] | IC50 [3] [nM] | bioavailability [4] [%] | half-life [5] [h] | pIC50 [6] | pIC50 [7] | pIC50 [8] | AUC [9] [ng·h/mL] | Cmax [11] [ng/mL] | pIC50 [12] | AUC/dose (Rattus norvegicus [14]) [kg·ng·h/mL/mg] | t1/2 (Rattus norvegicus [19]) [h] | pIC50 (Hepatitis C virus [21]) | AUC/dose (Rattus norvegicus [24]) [kg·ng·h/mL/mg] | pIC50 (Hepatitis C virus [25]) | pIC50 (Hepatitis C virus [10]) | Cmax (Rattus norvegicus [26]) [ng/mL] | also measured |
| --- | --- | --- | --- | --- | --- | --- | --- | --- | --- | --- | --- | --- | --- | --- | --- | --- | --- | --- | --- |
| COc1ncc(-c2ccc3nc(N)n(-c4ccccc4)c(=O)c3c2)cc1NS(=O)(=O)c1ccc(F)cc1F | 6 | 1.58 | 3.98 | 60 | 6.7 | 8.2 | 7.2 | 8.2 | 60200 | 3580 | 7 |  |  |  |  |  |  |  | IC50 (Hepatitis C virus [10]; [34]): 0.501 nM |
| COc1ncc(-c2ccc3nc(N)n(-c4ccccc4C(F)(F)F)c(=O)c3c2)cc1S(=O)(=O)Nc1ccc(F)cc1F (atropisomer aS) |  | 5.01 | 2510 |  |  | 5.6 | 6 | 5.6 |  |  | 5.1 | 3695 | 1.3 | 7.9 | 3626 | 7.9 | 8.6 | 1556 | Tmax (Rattus norvegicus [13]): 4.25 h; F (Rattus norvegicus [15]): 98%; t1/2 (Rattus norvegicus [16]): 4 h; Activity (Mus musculus [17]): Toxic; Activity (Mus musculus [18]): Toxic; Activity (Mus musculus [20]): Toxic; MTD at 336 h [22]: 50 mg/kg; Vdss (Rattus norvegicus [23]): 0.34 L/kg; Activity (Mus musculus [27]): Toxic; Activity (Mus musculus [28]): Toxic |
| COc1ncc(-c2ccc3nc(N)c(-c4ccc(N5CCOCC5)cc4)cc3c2)cc1NS(=O)(=O)c1ccc(F)cc1F | 0.67 | 39.8 | 631 | 38 | 2.39 | 6.2 | 5.5 | 5.6 | 5000 | 1390 | 5 |  |  |  |  |  |  |  | inhibition [29]: Active; EC50 (Hepatitis C virus [21]; Hepatitis C virus, genotype 2a, Huh-7, 48 h): 20 nM; EC50 (Hepatitis C virus [25]; Hepatitis C virus, subtype 1a, ET, 48 h): 31.6 nM; EC50 (Hepatitis C virus [10]; [34]): 3.98 nM |
| COc1ncc(-c2ccc3nc(N)n(-c4ccccc4C(F)(F)F)c(=O)c3c2)cc1S(=O)(=O)Nc1ccc(F)cc1F (atropisomer aR) | 3 | 126 | 3160 | > 100 | 2.7 | 5 | 5.3 | 5.5 |  |  | 4.8 | 7113 | 3.5 | 7.1 | 9985 | 6.9 | 7.8 | 4429 | clearance [30]: 2.5 mL/min/kg; Stability [31]: Stable; Stability [32]: Stable; Vd [33]: 0.55 L/kg |

Reference: ChEMBL document CHEMBL3120088, “Discovery of selective small molecule type III phosphatidylinositol 4-kinase alpha (PI4KIIIα) inhibitors as anti hepatitis C (HCV) agents” (J Med Chem, 2014)
